Measurements: ChEMBL document CHEMBL1142735, “Discovery of a new series of centrally active tricyclic isoxazoles combining serotonin (5-HT) reuptake inhibition with alpha2-adrenoceptor blocking activity” (J Med Chem, 2005)

Assays:
[1] = target: T1, Alpha-2C adrenergic receptor (Homo sapiens, UniProt P18825); assay: Binding affinity for alpha-2C adrenergic receptor
T1 sequence (P18825 whole entry): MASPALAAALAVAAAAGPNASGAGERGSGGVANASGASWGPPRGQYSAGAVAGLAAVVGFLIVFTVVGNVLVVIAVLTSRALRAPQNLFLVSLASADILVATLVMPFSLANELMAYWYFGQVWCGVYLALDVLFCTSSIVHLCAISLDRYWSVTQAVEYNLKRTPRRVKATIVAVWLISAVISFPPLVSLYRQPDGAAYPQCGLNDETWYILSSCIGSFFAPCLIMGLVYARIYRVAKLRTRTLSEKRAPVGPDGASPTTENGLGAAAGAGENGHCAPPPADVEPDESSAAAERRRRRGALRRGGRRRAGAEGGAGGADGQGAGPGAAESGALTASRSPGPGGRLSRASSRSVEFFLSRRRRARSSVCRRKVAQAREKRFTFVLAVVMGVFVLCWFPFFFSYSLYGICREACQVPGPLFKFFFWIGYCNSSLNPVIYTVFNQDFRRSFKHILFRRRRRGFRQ
Summary of the method: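 Human alpha2C receptor stably expressed in CHO cell membranes (5-10 µg protein) in 25 mM glycylglycine, pH 7.6. Competition against [3H]rauwolscine (1 nM), 30 min at 25 °C. Nonspecific binding defined with spiroxatrine (1 µM). Rapid filtration over GF/B, washed with ice-cold 50 mM Tris-HCl pH 8.0, scintillation counting. Sigmoidal curves fitted; Ki by Cheng-Prusoff.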

[2] = target: Sodium-dependent serotonin transporter (Homo sapiens, UniProt P31645); assay: Binding affinity for serotonin transporter
Sequence of Sodium-dependent serotonin transporter (P31645 whole entry): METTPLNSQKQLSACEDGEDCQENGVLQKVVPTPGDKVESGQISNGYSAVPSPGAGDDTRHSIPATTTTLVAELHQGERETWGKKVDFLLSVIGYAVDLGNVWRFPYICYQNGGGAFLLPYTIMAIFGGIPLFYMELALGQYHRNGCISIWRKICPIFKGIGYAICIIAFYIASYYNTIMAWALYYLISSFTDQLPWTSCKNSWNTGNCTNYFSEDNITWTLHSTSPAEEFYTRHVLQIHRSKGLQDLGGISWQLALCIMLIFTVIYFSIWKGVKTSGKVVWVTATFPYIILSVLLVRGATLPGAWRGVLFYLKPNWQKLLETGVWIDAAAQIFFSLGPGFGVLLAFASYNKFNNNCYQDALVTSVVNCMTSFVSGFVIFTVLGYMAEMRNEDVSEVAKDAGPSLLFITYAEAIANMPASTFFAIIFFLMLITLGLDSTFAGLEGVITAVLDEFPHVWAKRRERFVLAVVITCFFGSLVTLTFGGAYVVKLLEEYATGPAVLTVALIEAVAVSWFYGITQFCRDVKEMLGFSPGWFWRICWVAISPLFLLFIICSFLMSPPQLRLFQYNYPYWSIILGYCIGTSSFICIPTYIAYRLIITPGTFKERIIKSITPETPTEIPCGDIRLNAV
Summary of the method: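 Human platelet membranes (50 µg protein) in 50 mM Tris-HCl pH 7.4 with 120 mM NaCl and 5 mM KCl. Competition against [3H]paroxetine (0.5 nM), 60 min at 25 °C. Nonspecific binding defined with imipramine (1 µM). Filtration over 0.1% PEI-presoaked GF/B, washed with incubation buffer. Sigmoidal fit of specific binding; Ki via Cheng-Prusoff.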

Row | Ki [1] [nM] | Ki [2] [nM] | SMILES
1 | 0.2 | 5.7 | COCC(=O)Oc1ccc2c(c1)OC[C@@H]1C2=NO[C@H]1CN1CCN(C/C(C)=C/c2ccccc2)CC1
2 | 0.3 | 26 | C/C(=C\c1ccccc1)CN1CCN(C[C@@H]2ON=C3c4ccc(OC(=O)C5CC5)cc4OC[C@H]32)CC1
3 | 0.2 |  | COc1ccc2c(c1)OC[C@@H]1C2=NO[C@H]1CN1CCN(C/C(C)=C/c2ccccc2)CC1
4 | 0.2 | 7.7 | CC(=O)Oc1ccc2c(c1)OC[C@@H]1C2=NO[C@H]1CN1CCN(C/C(C)=C/c2ccccc2)CC1
5 |  | 3.5 | C/C(=C\c1ccccc1)CN1CCN(C[C@@H]2ON=C3c4ccc(OCCN(C)C)cc4OC[C@H]32)CC1
6 | 1.6 | 12 | C/C(=C\c1ccccc1)CN1CCN(C[C@@H]2ON=C3c4ccc(OC(=O)C(C)(C)C)cc4OC[C@H]32)CC1
7 | 0.2 | 17 | CCOCCOCCOc1ccc2c(c1)OC[C@@H]1C2=NO[C@H]1CN1CCN(C/C(C)=C/c2ccccc2)CC1
8 | 0.5 | 41 | C=CC(=O)Oc1ccc2c(c1)OC[C@@H]1C2=NO[C@H]1CN1CCN(C/C(C)=C/c2ccccc2)CC1
9 |  | 3.6 | C/C(=C\c1ccccc1)CN1CCN(C[C@@H]2ON=C3c4ccc(O)cc4OC[C@H]32)CC1
10 | 1.7 |  | C(=C\c1ccccc1)/CN1CCN(C[C@@H]2ON=C3c4ccccc4OC[C@H]32)CC1
11 | 3.9 | 7.3 | COc1ccc2c(c1)C=C[C@@H]1C2=NO[C@H]1CN1CCN(C/C=C/c2ccccc2)CC1
12 | 9.6 | 0.5 | c1ccc2c(c1)NC[C@@H]1C2=NO[C@H]1CN1CCN(Cc2ccc3ccccc3c2)CC1
13 | 0.1 | 8.9 | COc1cc2c(cc1OC)C1=NO[C@@H](CN3CCN(C/C(C)=C/c4ccccc4)CC3)[C@@H]1CN2
14 | 0.5 | 56 | C/C(=C\c1ccccc1)CN1CCN(C[C@@H]2ON=C3c4ccc(OC5CCCC5)cc4OC[C@H]32)CC1
15 | 0.5 | 13 | C/C(=C\c1ccccc1)CN1CCN(C[C@@H]2ON=C3c4ccc(OC(=O)c5ccncc5)cc4OC[C@H]32)CC1
16 | 0.03 | 4.5 | COCCOc1ccc2c(c1)OC[C@@H]1C2=NO[C@H]1CN1CCN(C/C(C)=C/c2ccccc2)CC1

More lines, now with the values behind:

Row | SMILES | Ki [1] [nM] | Ki [2] [nM]
17 | COc1cc2c(cc1OC)C1=NO[C@@H](CN3CCN(CCOc4ccc(F)cc4)CC3)[C@@H]1CN2 | 1.6 | 154
18 | CN1C[C@@H]2C(=NO[C@H]2CN2CCN(C/C=C/c3ccccc3)CC2)c2ccccc21 | 4.5 | 16
19 | COc1ccc2c(c1)C=C[C@@H]1C2=NO[C@H]1CN1CCN(Cc2ccc3ccccc3c2)CC1 | 6.3 | 1.4
20 | CCNC(=O)N1C[C@@H]2C(=NO[C@H]2CN2CCN(C/C=C/c3ccccc3)CC2)c2ccccc21 | 2.7 | 23
21 | COc1cc2c(cc1OC)C1=NO[C@@H](CN3CCN(Cc4ccc(Cl)cc4)CC3)[C@@H]1CN2 | 23 | 151
22 | CCOC(=O)N1C[C@@H]2C(=NO[C@H]2CN2CCN(C/C=C/c3ccccc3)CC2)c2ccccc21 | 9.8 | 2.6
23 | COc1cc2c(cc1OC)C1=NO[C@@H](CN3CCN(Cc4ccc5ccccc5c4)CC3)[C@@H]1CN2 | 12 | 1.5
24 | COc1cc2c(cc1OC)N(C)C[C@@H]1C2=NO[C@H]1CN1CCN(CCCC(C)=Cc2ccccc2)CC1 | 4 | 104
25 | C1=C[C@@H]2C(=NO[C@H]2CN2CCN(C/C=C/c3ccccc3)CC2)c2ccccc21 | 112 | 106
26 | COc1cc2c(cc1OC)C1=NO[C@@H](CN3CCN(Cc4ccc5ncccc5c4)CC3)[C@@H]1CN2 | > 1000 | 22
27 | C(=C\c1ccccc1)/CN1CCN(C[C@@H]2ON=C3c4ccccc4NC[C@H]32)CC1 | 15 | 84
28 | COc1cc2c(cc1OC)C1=NO[C@@H](CN3CCN(C/C=C/c4ccccc4)CC3)[C@@H]1CN2 | 5.4 | 9.7
29 | CC(=O)N1C[C@@H]2C(=NO[C@H]2CN2CCN(CCC/C=C/c3ccccc3)CC2)c2ccccc21 | 11 | 61
